What is called EC50 is the concentration giving half of the maximal effect. One may read the clearance as the rate of elimination divided by the concentration. Low readings indicate inefficient removal, high ones efficient removal. By AUC(0-inf) is commonly meant the area under the concentration-time curve extrapolated to infinity. Read a low AUC(0-inf) as less exposure. As usually defined, the Cmax is the peak of the concentration-time curve. Broadly, the bioavailability is the share of a dose that reaches the circulation, judged against a reference dose that is usually intravenous. The low end stands for poor availability, the high end for good availability. What is called Tmax is the time at which the peak concentration occurs.

Experimental findings from ChEMBL document CHEMBL4138227, “Identification of an oxime-containing C-glucosylarene as a potential inhibitor of sodium-dependent glucose co-transporter 2” (Eur J Med Chem, 2018) are described below.

The target of data set [1] is T1, Sodium/glucose cotransporter 2 (Homo sapiens, UniProt P31639).
T1 sequence (P31639 whole entry): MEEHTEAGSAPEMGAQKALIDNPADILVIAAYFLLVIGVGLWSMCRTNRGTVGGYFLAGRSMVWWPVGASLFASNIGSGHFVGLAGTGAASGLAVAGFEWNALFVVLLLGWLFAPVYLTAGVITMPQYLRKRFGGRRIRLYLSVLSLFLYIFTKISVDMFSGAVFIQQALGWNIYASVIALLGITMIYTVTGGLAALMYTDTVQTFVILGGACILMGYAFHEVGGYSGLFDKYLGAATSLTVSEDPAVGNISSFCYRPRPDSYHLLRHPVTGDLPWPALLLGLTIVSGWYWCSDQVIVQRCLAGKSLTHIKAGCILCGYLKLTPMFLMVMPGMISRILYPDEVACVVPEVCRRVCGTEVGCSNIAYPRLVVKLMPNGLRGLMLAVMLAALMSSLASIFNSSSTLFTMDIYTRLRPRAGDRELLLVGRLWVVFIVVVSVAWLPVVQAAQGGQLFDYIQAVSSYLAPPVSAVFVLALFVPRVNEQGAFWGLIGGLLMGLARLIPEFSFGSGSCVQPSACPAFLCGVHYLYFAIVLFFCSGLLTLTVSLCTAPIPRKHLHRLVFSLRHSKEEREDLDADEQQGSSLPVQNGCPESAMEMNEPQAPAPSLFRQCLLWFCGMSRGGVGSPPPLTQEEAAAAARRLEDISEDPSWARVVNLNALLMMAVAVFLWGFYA
The experiment in a line: Inhibition of human SGLT2 expressed in CHO cells assessed as reduction in [14C]AMG uptake after 1 hr by microbeta counting method. It is filed as cell-based. The essentials:
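CHO cells stably expressing human SGLT2 (or SGLT1); inhibition of sodium-dependent uptake of [14C]α-methyl-D-glucopyranoside measured; EC50 from at least two independent experiments, each in triplicate.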

Data set [2] can be described thus: Elimination half life in Sprague-Dawley rat at 0.9 mg/kg, iv. The class given is ADME, organism-based. The conditions noted are these: in vivo, read-out: beta t1/2 (converted).
Data set [3] in a line: Clearance in Sprague-Dawley rat at 0.9 mg/kg, iv. The class given is ADME, organism-based. The conditions noted are these: in vivo.
A short description of data set [4]: Volume of distribution at steady state in Sprague-Dawley rat at 0.9 mg/kg, iv. The class given is ADME, organism-based. The conditions noted are these: in vivo, read-out: Vdss.
Data set [5] is described as follows: AUC (0 to infinity) in Sprague-Dawley rat at 0.9 mg/kg, iv. It is filed as ADME, organism-based. As to conditions: in vivo. On the set-up: dose 0.9 mg/kg, route intravenous, time infinity. The gist of the method: (§1)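 Rats got a single intravenous or oral dose, with 3 animals per route. Pharmacokinetic parameters were derived, including T1/2, clearance, Vss, Cmax, Tmax, AUC(0-inf) and oral bioavailability (F).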

Data set [6] can be described thus: Volume of distribution at steady state in Sprague-Dawley rat at 1 mg/kg, iv. The class given is ADME, organism-based. As to conditions: in vivo, read-out: Vdss.
Data set [7] can be described thus: AUC (0 to infinity) in Sprague-Dawley rat at 1 mg/kg, po. The class given is ADME, organism-based. On the set-up: dose 1 mg/kg, time infinity, route oral. The conditions noted are these: in vivo. The essentials:
as §1

A short description of data set [8]: Cmax in Sprague-Dawley rat at 1 mg/kg, po. It is filed as ADME, organism-based. Also noted: dose 1 mg/kg, route oral. As to conditions: in vivo.
Data set [9] is described as follows: Clearance in Sprague-Dawley rat at 1 mg/kg, iv. The conditions noted are these: in vivo. It is filed as ADME, organism-based.
The nature of data set [10]: AUC (0 to infinity) in Sprague-Dawley rat at 1 mg/kg, iv. The class given is ADME, organism-based. Also noted: dose 1 mg/kg, time infinity, route intravenous. As to conditions: in vivo. The essentials: as §1
The nature of data set [11]: Oral bioavailability in Sprague-Dawley rat at 1 mg/kg. It is filed as ADME, organism-based. The conditions noted are these: in vivo.
Data set [12] is described as follows: Elimination half life in Sprague-Dawley rat at 1 mg/kg, iv. As to conditions: in vivo, read-out: beta t1/2 (converted). The class given is ADME, organism-based.
A short description of data set [13]: Elimination half life in Sprague-Dawley rat at 1 mg/kg, po. The class given is ADME, organism-based. The conditions noted are these: in vivo, read-out: beta t1/2 (converted).
Data set [14] in a line: Tmax in Sprague-Dawley rat at 1 mg/kg, po. It is filed as ADME, organism-based. As to conditions: in vivo.

SMILES strings stand for the structures.

Turning to `CCOc1ccc(Cc2cc([C@@H]3O[C@H](/C=N/Nc4ccccc4[N+](=O)[O-])[C@@H](O)[C@H](O)[C@H]3O)ccc2Cl)cc1`, the EC50 in [1] was 457 nM.

`CCOc1ccc(Cc2cc([C@@H]3O[C@H](/C=N/OCCO)[C@@H](O)[C@H](O)[C@H]3O)ccc2Cl)cc1`: the EC50 in data set [1] was determined as 194 nM.

Consider `C#CCO/N=C/[C@H]1O[C@@H](c2ccc(Cl)c(Cc3ccc(OCC)cc3)c2)[C@H](O)[C@@H](O)[C@@H]1O`, for which the EC50 in data set [1] worked out at 431 nM.

With `CCOc1ccc(Cc2cc([C@@H]3O[C@H](/C=N/NC(=O)c4ccccc4)[C@@H](O)[C@H](O)[C@H]3O)ccc2Cl)cc1`, the half-life in data set [2] was 0.36 h. Also, the EC50 in data set [1] was determined as 130 nM. This compound also returned a clearance in data set [3] of 75.7 mL/min/kg. Besides, the Vd in data set [4] was found to be 1.4 L/kg. The same compound yielded an AUC(0-inf) in [5] of 206 ng·h/mL.

Regarding `CCOc1ccc(Cc2cc([C@@H]3O[C@H](/C=N/NC(=O)c4ccco4)[C@@H](O)[C@H](O)[C@H]3O)ccc2Cl)cc1`, in data set [1], the EC50 amounted to 301 nM.

As for `CCOc1ccc(Cc2cc([C@@H]3O[C@H](/C=N/OCCOC)[C@@H](O)[C@H](O)[C@H]3O)ccc2Cl)cc1`, the EC50 in data set [1] is 678 nM.

As for `CCOc1ccc(Cc2cc([C@@H]3O[C@H](/C=N/NCc4ccccc4)[C@@H](O)[C@H](O)[C@H]3O)ccc2Cl)cc1`, in data set [1], the EC50 came to 38 nM.

In the case of `CCOc1ccc(Cc2cc([C@@H]3O[C@H](/C=N/Nc4nc5ccccc5s4)[C@@H](O)[C@H](O)[C@H]3O)ccc2Cl)cc1`, the EC50 in [1] turned out to be 204 nM.

As to `CCOc1ccc(Cc2cc([C@@H]3O[C@H](/C=N/NC(=O)c4cccs4)[C@@H](O)[C@H](O)[C@H]3O)ccc2Cl)cc1`, the EC50 in data set [1] was found to be 175 nM.

`CCOc1ccc(Cc2cc([C@@H]3O[C@H](CNNc4ccc([N+](=O)[O-])cc4)[C@@H](O)[C@H](O)[C@H]3O)ccc2Cl)cc1`: the EC50 in data set [1] was 211 nM.

Take `CCOc1ccc(Cc2cc([C@@H]3O[C@H](/C=N/OC)[C@@H](O)[C@H](O)[C@H]3O)ccc2Cl)cc1`: the Vd in data set [6] stood at 2.9 L/kg. Also, the AUC(0-inf) was 540 ng·h/mL in data set [7] and 1320 ng·h/mL in data set [10]. Further, in [1], the EC50 is 92 nM. The compound also had a Cmax in data set [8] of 116 ng/mL. Further, in data set [9], the clearance came out at 12.6 mL/min/kg. In addition, in data set [11], the bioavailability worked out at 40.5%. The half-life in data set [12] is 3 h; in data set [13], 2.5 h. Also, the Tmax in [14] came to 1 h.

`CCOc1ccc(Cc2cc([C@@H]3O[C@H](/C=N/OCc4ccccc4)[C@@H](O)[C@H](O)[C@H]3O)ccc2Cl)cc1`: the EC50 in [1] came to 2250 nM.

Consider `CCOc1ccc(Cc2cc([C@@H]3O[C@H](/C=N/NC(=O)c4ccc(Cl)cc4)[C@@H](O)[C@H](O)[C@H]3O)ccc2Cl)cc1`, for which the EC50 in data set [1] was 65 nM.
